Source: ChEMBL document CHEMBL1138555, “N-acylated and N,N'-diacylated imidazolidine-2-thione derivatives and N,N'-diacylated tetrahydropyrimidine-2(1H)-thione analogues: synthesis and antiproliferative activity” (Eur J Med Chem, 2009)

Assays:
ACHN = test: Growth inhibition of human ACHN cells after 48 hrs by sulforhodamine B assay; type: functional
Method in brief: (§1)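 NCI screen panel. Five 10-fold concentrations from 10^-4 to 10^-8 M. Exposure for the last 48 h of a 72 h incubation. Growth estimated by sulforhodamine B protein assay. GI50 is the concentration giving 50% growth inhibition. Where that level was not reached or was exceeded, the value is given as above or below the highest or lowest concentration tested.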

SK-OV-3 = test: Growth inhibition of human SKOV3 cells after 48 hrs by sulforhodamine B assay; type: functional; settings: SK-OV-3, 48 h; method in brief: as §1
HOP-92 = test: Growth inhibition of human HOP92 cells after 48 hrs by sulforhodamine B assay; type: functional; settings: HOP-92, 48 h; method in brief: as §1
U-251 = test: Growth inhibition of human U251 cells after 48 hrs by sulforhodamine B assay; type: functional; settings: U-251, 48 h
Method in brief: (§2)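 NCI in vitro panel screen. Compounds tested at five 10-fold dilutions, 10^-4 to 10^-8 M. Cells in 96-well plates were exposed for the last 48 h of a 72 h incubation. Viability/growth was read by sulforhodamine B protein assay. GI50 is the concentration giving 50% growth inhibition. Values beyond the tested range are reported as greater or less than the maximum or minimum concentration.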

UACC-62 = test: Growth inhibition of human UACC62 cells after 48 hrs by sulforhodamine B assay; type: functional; settings: UACC-62, 48 h; method in brief: as §2
SF-295 = test: Growth inhibition of human SF295 cells after 48 hrs by sulforhodamine B assay; type: functional; settings: SF-295, 48 h; method in brief: as §1
[1] = Growth inhibition of human […] cells after 48 hrs by sulforhodamine B assay; type: functional; method in brief: as §1
NCI-H322M = test: Growth inhibition of human NCI-H322M cells after 48 hrs by sulforhodamine B assay; type: functional; method in brief: as §1
Malme-3M = test: Growth inhibition of human MALME-3M cells after 48 hrs by sulforhodamine B assay; type: functional; method in brief: as §1
TK-10 = test: Growth inhibition of human TK10 cells after 48 hrs by sulforhodamine B assay; type: functional; settings: TK-10, 48 h; method in brief: as §2
OVCAR-8 = test: Growth inhibition of human OVCAR8 cells after 48 hrs by sulforhodamine B assay; type: functional; settings: OVCAR-8, 48 h; method in brief: as §1
SK-MEL-28 = test: Growth inhibition of human SK-MEL-28 cells after 48 hrs by sulforhodamine B assay; type: functional; settings: SK-MEL-28, 48 h; method in brief: as §1
MOLT-4 = test: Growth inhibition of human MOLT4 cells after 48 hrs by sulforhodamine B assay; type: functional; settings: MOLT-4, 48 h; method in brief: as §1
SK-MEL-5 = test: Growth inhibition of human SK-MEL-5 cells after 48 hrs by sulforhodamine B assay; type: functional; settings: SK-MEL-5, 48 h; method in brief: as §1
PC-3 = test: Growth inhibition of human PC3 cells after 48 hrs by sulforhodamine B assay; type: functional; settings: PC-3, 48 h; method in brief: as §1
SK-MEL-2 = test: Growth inhibition of human SK-MEL-2 cells after 48 hrs by sulforhodamine B assay; type: functional; settings: SK-MEL-2, 48 h; method in brief: as §1
KM12 = test: Growth inhibition of human KM12 cells after 48 hrs by sulforhodamine B assay; type: functional; settings: KM12, 48 h; method in brief: as §1
HCT-15 = test: Growth inhibition of human HCT15 cells after 48 hrs by sulforhodamine B assay; type: functional; settings: HCT-15, 48 h; method in brief: as §1
HL-60(TB) = test: Growth inhibition of human HL-60(TB) cells after 48 hrs by sulforhodamine B assay; type: functional; settings: HL-60, 48 h
Method in brief: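 NCI 60-cell-line screen protocol: cells exposed to compound at five 10-fold dilutions from 10^-4 to 10^-8 M for the last 48 h of a 72 h incubation. Sulforhodamine B protein assay estimated viability/growth. GI50 (50% growth inhibition) derived; where not reached or exceeded, reported as greater or less than the highest or lowest concentration tested.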

EKVX = test: Growth inhibition of human EKVX cells after 48 hrs by sulforhodamine B assay; type: functional; method in brief: as §1
SW-620 = test: Growth inhibition of human SW620 cells after 48 hrs by sulforhodamine B assay; type: functional; settings: SW-620, 48 h; method in brief: as §2
MT4 = test: Antiproliferative activity against human MT4 cells assessed as reduction of growth by MTT assay; type: functional, cell-based
Method in brief: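 MT-4 lymphoblastoid T cells (ATCC) in RPMI 1640 with 10% FCS, penicillin/streptomycin, checked for mycoplasma. 1 × 10⁴ mock-infected cells per well with serial dilutions from a 100 mM DMSO stock. Incubated 4 days at 37 °C, viable cells counted by MTT. IC50 versus untreated controls by linear regression. Mean of three separate experiments.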

OVCAR-4 = test: Growth inhibition of human OVCAR4 cells after 48 hrs by sulforhodamine B assay; type: functional; settings: OVCAR-4, 48 h; method in brief: as §1
MCF7 = test: Growth inhibition of human MCF7 cells after 48 hrs by sulforhodamine B assay; type: functional; settings: MCF7, 48 h; method in brief: as §1
SN12C = test: Growth inhibition of human SN12C cells after 48 hrs by sulforhodamine B assay; type: functional; method in brief: as §2
CAKI-1 = test: Growth inhibition of human Caki1 cells after 48 hrs by sulforhodamine B assay; type: functional; settings: CAKI-1, 48 h; method in brief: as §1
MDA-MB-435 = test: Growth inhibition of human MDA-MB-435 cells after 48 hrs by sulforhodamine B assay; type: functional; settings: MDA-MB-435, 48 h; method in brief: as §1
K562 = test: Growth inhibition of human K562 cells after 48 hrs by sulforhodamine B assay; type: functional; settings: K562, 48 h; method in brief: as §1
T47D = test: Growth inhibition of human T47D cells after 48 hrs by sulforhodamine B assay; type: functional; method in brief: as §2
IGROV-1 = test: Growth inhibition of human IGROV1 cells after 48 hrs by sulforhodamine B assay; type: functional; settings: IGROV-1, 48 h; method in brief: as §1
786-0 = test: Growth inhibition of human 786-0 cells after 48 hrs by sulforhodamine B assay; type: functional; settings: 786-0, 48 h; method in brief: as §1
SR = test: Growth inhibition of human SR cells after 48 hrs by sulforhodamine B assay; type: functional; method in brief: as §2
OVCAR-3 = test: Growth inhibition of human OVCAR-3 cells after 48 hrs by sulforhodamine B assay; type: functional; settings: OVCAR-3, 48 h; method in brief: as §1
UACC-257 = test: Growth inhibition of human UACC257 cells after 48 hrs by sulforhodamine B assay; type: functional; settings: UACC-257, 48 h; method in brief: as §2
NCI-H460 = test: Growth inhibition of human NCI-H460 cells after 48 hrs by sulforhodamine B assay; type: functional; settings: NCI-H460, 48 h; method in brief: as §1
MDA-MB-231 = test: Growth inhibition of human MDA-MB-231 cells after 48 hrs by sulforhodamine B assay; type: functional; settings: MDA-MB-231, 48 h; method in brief: as §1
DU-145 = test: Growth inhibition of human DU145 cells after 48 hrs by sulforhodamine B assay; type: functional; settings: DU-145, 48 h; method in brief: as §1
HT-29 = test: Growth inhibition of human HT-29 cells after 48 hrs by sulforhodamine B assay; type: functional; settings: HT-29, 48 h; method in brief: as §1
SF-268 = test: Growth inhibition of human SF268 cells after 48 hrs by sulforhodamine B assay; type: functional; settings: SF-268, 48 h; method in brief: as §1
NCI-H23 = test: Growth inhibition of human NCI-H23 cells after 48 hrs by sulforhodamine B assay; type: functional; settings: NCI-H23, 48 h; method in brief: as §1
NCI-H522 = test: Growth inhibition of human NCI-H522 cells after 48 hrs by sulforhodamine B assay; type: functional; settings: NCI-H522, 48 h; method in brief: as §1
BT-549 = test: Growth inhibition of human BT549 cells after 48 hrs by sulforhodamine B assay; type: functional; settings: BT-549, 48 h; method in brief: as §1
M14 = test: Growth inhibition of human M14 cells after 48 hrs by sulforhodamine B assay; type: functional; settings: M14, 48 h; method in brief: as §1
UO-31 = test: Growth inhibition of human UO31 cells after 48 hrs by sulforhodamine B assay; type: functional; settings: UO-31, 48 h; method in brief: as §2
A549 = test: Growth inhibition of human A549 cells after 48 hrs by sulforhodamine B assay; type: functional; settings: A549, 48 h; method in brief: as §1
RXF 393 = test: Growth inhibition of human RXF393 cells after 48 hrs by sulforhodamine B assay; type: functional; settings: RXF 393, 48 h; method in brief: as §1
HCT-116 = test: Growth inhibition of human HCT116 cells after 48 hrs by sulforhodamine B assay; type: functional; settings: HCT-116, 48 h; method in brief: as §1

## N#CC(C#N)=CN1CCN(C(=O)c2ccccc2)C1=S
ACHN
  GI50: 18.8 µM
SK-OV-3
  GI50: 66.7 µM
HOP-92
  GI50: 56.8 µM
U-251
  GI50: 38.2 µM
UACC-62
  GI50: 50.4 µM
SF-295
  GI50: 46.2 µM
[1]
  GI50: 35.3 µM
NCI-H322M
  GI50: 33.4 µM
Malme-3M
  GI50: 10.2 µM
TK-10
  GI50: 23.3 µM
OVCAR-8
  GI50: 77 µM
SK-MEL-28
  GI50: 45.5 µM
MOLT-4
  GI50: 39.2 µM
SK-MEL-5
  GI50: 23.3 µM
PC-3
  GI50: 60 µM
SK-MEL-2
  GI50: 18.4 µM
KM12
  GI50: 32.3 µM
HCT-15
  GI50: 36.4 µM
HL-60(TB)
  GI50: 33.5 µM
EKVX
  GI50: 3.5 µM
SW-620
  GI50: 33.7 µM
MT4
  IC50: 11 µM
OVCAR-4
  GI50: 59.3 µM
MCF7
  GI50: 16.7 µM
SN12C
  GI50: 24.6 µM
CAKI-1
  GI50: 28.7 µM
MDA-MB-435
  GI50: 38.8 µM
K562
  GI50: 79.5 µM
T47D
  GI50: 89.2 µM
IGROV-1
  GI50: 28.2 µM
786-0
  GI50: 38.9 µM
SR
  GI50: 18.8 µM
OVCAR-3
  GI50: 36.4 µM
UACC-257
  GI50: 25.3 µM
NCI-H460
  GI50: 20 µM
MDA-MB-231
  GI50: 36.1 µM
DU-145
  GI50: 24.4 µM
HT-29
  GI50: 42 µM
SF-268
  GI50: 21.3 µM
NCI-H23
  GI50: 26.1 µM
NCI-H522
  GI50: 15.9 µM
BT-549
  GI50: 22.8 µM
M14
  GI50: 37.3 µM
UO-31
  GI50: 20.4 µM
A549
  GI50: 37.1 µM
RXF 393
  GI50: 22.7 µM
HCT-116
  GI50: 34 µM
